pIC50: −log10 of the molar value.
Tests used:
MDA-MB-231 [1] = test: Antimigratory activity in human MDA-MB-231 cells after 24 hrs using transwell system by light microscopy; type: functional, cell-based; conditions: MDA-MB-231, 24 h
In short: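 Transwell chambers: 2.5×10^4 cells in serum-free, phenol red-free medium in the upper chamber, with DMEM + 5% FBS below as chemoattractant. Compounds at 10^-8, 10^-7, 10^-6 and 10^-5 M, with 0.1% DMSO vehicle, for 24 h. Membranes were scrubbed, formalin-fixed, methanol-permeabilized and stained with 0.1% crystal violet. Migrated cells were counted by light microscopy per 100× field as % of vehicle. IC50 is the concentration giving 50% migration inhibition.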

MDA-MB-231 [2] = test: Cytotoxicity against human MDA-MB-231 cells assessed as survival at 1 uM after 5 days; type: functional; conditions: MDA-MB-231, 120 h, read-out: Survival

| SMILES | pIC50 (MDA-MB-231 [1]) | viability at 1 µM (MDA-MB-231 [2]) |
| --- | --- | --- |
| C#CCn1c(-c2ccc(C)cc2C)cs/c1=N\C(=O)c1ccccc1 | 5.41 | 70.2% |
| Cc1s/c(=N\C(=O)c2ccccc2)n(C)c1-c1ccc(F)cc1 | 6.07 | 83.8% |
| Cc1ccc(-c2cnc(NC(=O)c3ccccc3)s2)cc1 | 6.51 | 55.6% |
| O=C(Nc1nc(-c2cc(C(F)(F)F)cc(C(F)(F)F)c2)cs1)c1ccccc1 | 6.47 | 85.8% |
| O=C(Nc1nc(-c2cccc(Br)c2)cs1)c1ccccc1 | 5.00 | 78% |
| COc1cc(C(=O)/N=c2\scc(-c3cc(OC)c(OC)c(OC)c3)n2C)cc(OC)c1OC | 5.71 | 81.5% |
| Cn1c(-c2cccc(Br)c2)cs/c1=N\C(=O)c1ccccc1 | 6.52 | 94.4% |
| COc1ccc(C(=O)Nc2nc(-c3cc(OC)c(OC)c(OC)c3)cs2)cc1 | < 4.60 | 93.8% |
| O=C(Nc1nc(-c2ccc(Br)cc2)cs1)c1ccccc1 | 5.02 | 82.2% |
| CCN(C(=O)c1ccccc1)c1nc(-c2ccccc2)cs1 | 6.27 | 129% |
| Cc1s/c(=N\C(=O)c2ccccc2)n(C)c1-c1ccccc1 | 6.71 | 68.4% |
| Cc1ccc(-c2cs/c(=N\S(=O)(=O)c3ccccc3)n2C)c(C)c1 | 5.84 | 92.4% |
| COc1ccccc1C(=O)Nc1nc(-c2cc(OC)c(OC)c(OC)c2)cs1 | 5.07 | 104% |
| O=C(Nc1nc(-c2cccc(Cl)c2)cs1)c1ccccc1 | 6.91 | 71.4% |
| CCCn1c(-c2ccc(C)cc2C)cs/c1=N\C(=O)c1ccccc1 | 6.53 | 85% |
| Cc1ccc(-c2cn(C)/c(=N/C(=O)c3ccccc3)s2)cc1 | < 4.60 | 113% |
| COc1cc(-c2csc(NC(=O)c3cccc(OC)c3OC)n2)cc(OC)c1OC | 4.82 | 90.1% |
| COc1cc(-c2cs/c(=N\C(=O)c3ccccc3)n2C)cc(OC)c1OC | 5.97 | 88.4% |
| Cc1csc(NC(=O)c2ccccc2)n1 | 4.92 | 103% |
| COc1cc(-c2csc(NC(=O)c3ccccc3)n2)cc(OC)c1OC | < 4.30 | 95% |
| CCn1c(-c2ccccc2)cs/c1=N\C(=O)c1ccccc1 | 7.29 | 68.5% |
| COc1cc(C(=O)N(C)c2nc(-c3cc(OC)c(OC)c(OC)c3)cs2)cc(OC)c1OC | 6.33 | 115% |
| Cc1ccc(-c2csc(N(C)S(=O)(=O)c3ccccc3)n2)c(C)c1 | < 4.60 | 117% |
| C=CCn1c(-c2ccccc2)cs/c1=N\C(=O)c1ccccc1 | 5.92 | 64.8% |
| Cn1c(-c2cccc(Cl)c2)cs/c1=N\C(=O)c1ccccc1 | 6.44 | 35.2% |

| SMILES | pIC50 (MDA-MB-231 [1]) | viability at 1 µM (MDA-MB-231 [2]) |
| --- | --- | --- |
| Cn1c(-c2ccc(Br)cc2)cs/c1=N\C(=O)c1ccccc1 | 6.90 | 59.3% |
| Cn1c(-c2cc(C(F)(F)F)cc(C(F)(F)F)c2)cs/c1=N\C(=O)c1ccccc1 | 7.02 | 79.8% |
| COc1ccc(C(=O)N(C)c2nc(-c3cc(OC)c(OC)c(OC)c3)cs2)cc1OC | < 4.60 | 102% |
| COc1cccc(C(=O)N(C)c2nc(-c3cc(OC)c(OC)c(OC)c3)cs2)c1 | 6.19 | 88.9% |
| COc1ccc(C(=O)Nc2nc(-c3cc(OC)c(OC)c(OC)c3)cs2)cc1OC | < 4.60 | 87.3% |
| COc1cc(-c2csc(NC(=O)c3ccc(Cl)cc3)n2)cc(OC)c1OC | < 4.60 | 85.6% |
| COc1ccc(C(=O)N(C)c2nc(-c3cc(OC)c(OC)c(OC)c3)cs2)cc1 | 6.51 | 100% |
| COc1cc(-c2csc(N(C)C(=O)c3ccccc3)n2)cc(OC)c1OC | 5.00 | 96.4% |
| Cc1cs/c(=N\C(=O)c2ccccc2)n1C | 4.82 | 103% |
| COc1ccc(C(=O)Nc2nc(-c3cc(OC)c(OC)c(OC)c3)cs2)c(OC)c1 | < 4.30 | 93.8% |
| CN(C(=O)c1ccccc1)c1nc(-c2cccc(Br)c2)cs1 | 6.36 | 104% |
| COc1ccccc1C(=O)N(C)c1nc(-c2cc(OC)c(OC)c(OC)c2)cs1 | < 4.60 | 109% |
| COc1cccc(C(=O)/N=c2\scc(-c3cc(OC)c(OC)c(OC)c3)n2C)c1 | < 4.30 | 104% |
| C#CCN(C(=O)c1ccccc1)c1nc(-c2ccc(C)cc2C)cs1 | 6.49 | 106% |
| Cn1c(-c2ccccc2Cl)cs/c1=N\C(=O)c1ccccc1 | 6.57 | 72.2% |
| Cc1sc(N(C)C(=O)c2ccccc2)nc1-c1ccc(F)cc1 | 5.79 | 108% |
| CCCCn1c(-c2ccc(C)cc2C)cs/c1=N\C(=O)c1ccccc1 | 6.71 | 70.4% |
| COc1cc(C(=O)Nc2nc(-c3cc(OC)c(OC)c(OC)c3)cs2)cc(OC)c1OC | 5.99 | 77.6% |
| C#CCn1c(-c2ccccc2)cs/c1=N\C(=O)c1ccccc1 | 5.56 | 63% |
| Cc1ccc(-c2cnc(N(C)C(=O)c3ccccc3)s2)cc1 | 5.96 | 59.3% |
| COc1cc(-c2csc(N(C)C(=O)c3cccc(OC)c3OC)n2)cc(OC)c1OC | 6.97 | 118% |
| Cc1sc(NC(=O)c2ccccc2)nc1-c1ccc(F)cc1 | 5.04 | 53.7% |
| Cc1ccc(-c2csc(NS(=O)(=O)c3ccccc3)n2)c(C)c1 | 4.96 | 137% |
| COc1ccc(C(=O)/N=c2\scc(-c3cc(OC)c(OC)c(OC)c3)n2C)cc1 | 5.09 | 106% |
| COc1cc(-c2cs/c(=N\C(=O)c3ccc(Cl)cc3)n2C)cc(OC)c1OC | 6.12 | 77.6% |

Reference: ChEMBL document CHEMBL3352186, “Modification and biological evaluation of thiazole derivatives as novel inhibitors of metastatic cancer cell migration and invasion” (J Med Chem, 2014)
